Test results reported in ChEMBL document CHEMBL1275449, “Potent in vitro antifungal activities of naturally occurring acetylenic acids” (Antimicrob Agents Chemother, 2008).
In brackets after ≈: the same amount, converted by molar mass.

What was measured:
[1] = tested on: Trichophyton rubrum; assay: Antifungal activity against Trichophyton rubrum ATCC 10218 by CLSI method; format: functional, organism-based
How it was run: (§1)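 Growth scraped from 1- to 6-week-old potato dextrose slants and filtered through Miracloth. Diluted in 5% Alamar blue-RPMI 1640 (MOPS pH 7.0) to 2.7 × 10⁴ CFU/ml. Eleven twofold dilutions in duplicate. Fluorescence at 544 nm excitation/590 nm emission read before and after 35°C, 5 days. IC50 fitted from percent growth. MIC taken as no detectable growth; MFC from clear or blue wells plated on PD agar.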

[2] = tested on: Trichophyton rubrum; assay: Antifungal activity against Trichophyton rubrum ATCC MYA-4438 by CLSI method; format: functional, organism-based; how it was run: as §1
[3] = tested on: Trichophyton mentagrophytes; assay: Antifungal activity against Trichophyton mentagrophytes ATCC 9533 by CLSI method; format: functional, organism-based; how it was run: as §1
[4] = tested on: Trichophyton mentagrophytes; assay: Antifungal activity against Trichophyton mentagrophytes ATCC MYA-4439 by CLSI method; format: functional, organism-based; how it was run: as §1
[5] = tested on: Cryptococcus neoformans; assay: Antifungal activity against Cryptococcus neoformans ATCC 90113 after 72 hrs by CLSI method; format: functional, organism-based; settings: ATCC 90113, 72 h
How it was run: (§2)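 SD broth replaced RPMI because growth in RPMI was poor; other CLSI conditions were kept. Inoculum was 1.5 × 10³ CFU/ml from colonies on SD agar, checked by plating. Twofold serial dilutions (11 concentrations) in 20% DMSO-saline were tested in duplicate. OD530 was read before and after incubation at 35°C for 72 h. Percent growth gave IC50; the MIC is the lowest concentration with no detectable growth.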

[6] = tested on: Candida tropicalis; assay: Antifungal activity against Candida tropicalis ATCC 750 after 48 hrs by CLSI method; format: functional, organism-based; settings: ATCC 750, 48 h
How it was run: (§3)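 Yeast suspensions made from 3-5 colonies off 24-72 h SD agar plates in saline. They were diluted by OD630 standard curve in RPMI 1640 (0.2% dextrose, 0.03% glutamine, 0.165 M MOPS, pH 7.0) to 1.5 × 10³ CFU/ml. Twofold dilutions (11 concentrations, 20% DMSO-saline) run in duplicate. OD530 read before and after 35°C, 48 h. Line values are top test concentrations; no-growth endpoints give MIC/MFC.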

[7] = tested on: Candida parapsilosis; assay: Antifungal activity against Candida parapsilosis ATCC 22019 after 48 hrs by CLSI method; format: functional, organism-based; settings: Lodderomyces parapsilosis, ATCC 22019, 48 h; how it was run: as §3
[8] = tested on: Pichia kudriavzevii; assay: Antifungal activity against Candida krusei ATCC 6258 after 48 hrs by CLSI method; format: functional, organism-based; settings: ATCC 6258, 48 h
How it was run: (§4)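 Candida inocula came from 24–72-h SD agar colonies suspended in saline. They were diluted by OD630 standard curve into RPMI 1640 (0.2% dextrose, 0.03% glutamine, 0.165 M MOPS, pH 7.0) to 1.5 × 10³ CFU/ml. Compounds were run as 11 twofold dilutions in 20% DMSO-saline, in duplicate, at 35°C for 48 h, with OD530 read before and after. Percent growth at the top concentration, IC50, MIC, and MFC (SD agar plating) were derived.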

[9] = tested on: Candida albicans; assay: Antifungal activity against Fluconazole resistant Candida albicans clinical isolate 17 after 48 hrs by CLSI method; format: functional, organism-based
How it was run: (§5)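 CLSI broth microdilution. Colonies from 24–72 h SD agar suspended in saline and sized by OD630 standard curve. Inoculum 1.5 × 10³ CFU/ml (final) in RPMI 1640 (0.2% dextrose, 0.03% glutamine, 0.165 M MOPS, pH 7.0). Twofold dilutions (11 levels) from 20% DMSO-saline, in duplicate. 35°C for 48 h, OD530 read before and after. IC50 fitted from % growth. MIC: no detectable growth. MFC: subculture onto SD agar.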

[10] = tested on: Candida albicans; assay: Antifungal activity against Fluconazole resistant Candida albicans clinical isolate 1 after 48 hrs by CLSI method; format: functional, organism-based; how it was run: as §5
[11] = tested on: Candida albicans; assay: Antifungal activity against Candida albicans ATCC 200955 after 48 hrs by CLSI method; format: functional, organism-based; settings: ATCC 200955, 48 h; how it was run: as §5
[12] = tested on: Candida albicans; assay: Antifungal activity against Candida albicans ATCC 90028 after 48 hrs by CLSI method; format: functional, organism-based; settings: ATCC 90028, 48 h; how it was run: as §5
[13] = tested on: Candida albicans; assay: Antifungal activity against Candida albicans ATCC 32354 after 48 hrs by CLSI method; format: functional, organism-based; settings: ATCC 32354, 48 h; how it was run: as §5
[14] = tested on: SK-MEL; assay: Cytotoxicity against human SK-MEL cells up to 32 uM by neutral red method; format: cell-based
How it was run: (§6)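 Neutral red uptake cytotoxicity, top concentration 32 μM.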

[15] = tested on: KB; assay: Cytotoxicity against human KB cells up to 32 uM by neutral red method; format: cell-based; how it was run: as §6
[16] = tested on: BT-549; assay: Cytotoxicity against human BT549 cells up to 32 uM by neutral red method; format: cell-based; how it was run: as §6
[17] = tested on: SK-OV-3; assay: Cytotoxicity against human SKOV3 cells up to 32 uM by neutral red method; format: cell-based; how it was run: as §6
[18] = tested on: Vero; assay: Cytotoxicity against African green monkey Vero cells up to 32 uM by neutral red method; format: cell-based; settings: chlorocebus sabaeus; how it was run: as §6
[19] = tested on: LLC-PK1; assay: Cytotoxicity against pig LLC-PK1 cells up to 32 uM by neutral red method; format: cell-based, Sus scrofa; how it was run: as §6
[20] = tested on: Candida albicans; assay: Antifungal activity against Candida albicans ATCC 14053 after 48 hrs by CLSI method; format: functional, organism-based; settings: ATCC 14053, 48 h; how it was run: as §5
[21] = tested on: Candida albicans; assay: Antifungal activity against Candida albicans ATCC 60193 after 48 hrs by CLSI method; format: functional, organism-based; settings: ATCC 60193, 48 h; how it was run: as §5
[22] = tested on: Aspergillus niger; assay: Antifungal activity against Aspergillus niger ATCC 16404 after 48 h by CLSI method; settings: ATCC 16404, 48 h
[23] = tested on: Aspergillus flavus; assay: Antifungal activity against Aspergillus flavus ATCC 204304 after 48 h by CLSI method; settings: ATCC 204304, 48 h
[24] = tested on: Aspergillus fumigatus; assay: Antifungal activity against Aspergillus fumigatus ATCC 90906 after 48 h by CLSI method; settings: ATCC 90906, 48 h
[25] = tested on: Aspergillus fumigatus; assay: Antifungal activity against Aspergillus fumigatus ATCC 204305 after 48 h by CLSI method; settings: ATCC 204305, 48 h
[26] = tested on: Cryptococcus neoformans; assay: Antifungal activity against Cryptococcus neoformans ATCC 66031 after 72 hrs by CLSI method; format: functional, organism-based; settings: ATCC 66031, 72 h; how it was run: as §2
[27] = tested on: Nakaseomyces glabratus; assay: Antifungal activity against Candida glabrata ATCC 90030 after 48 hrs by CLSI methodCandida glabrata; format: functional, organism-based; settings: ATCC 90030, 48 h; how it was run: as §4

| SMILES | IC50 [1] | MIC [1] | IC50 [2] | MIC [2] | IC50 [3] | MIC [3] | IC50 [4] | MIC [4] | IC50 [5] | IC50 [6] | IC50 [8] | IC50 [9] | MIC [9] | IC50 [10] | IC50 [11] | IC50 [12] | IC50 [13] | Activity [14] | Activity [15] | Activity [16] | further results |
| --- | --- | --- | --- | --- | --- | --- | --- | --- | --- | --- | --- | --- | --- | --- | --- | --- | --- | --- | --- | --- | --- |
| CCCCCC#CCC#CCC#CCC#CCCCC(=O)O | 8.4 µM | 15.8 µM (≈ 4.68 µg/mL) | 2.9 µM | 31.7 µM (≈ 9.4 µg/mL) | 14.2 µM | 21.1 µM (≈ 6.25 µg/mL) | 6.7 µM | 31.7 µM (≈ 9.4 µg/mL) | > 169 µM | 27.7 µM | > 169 µM | 3.5 µM | 42.2 µM (≈ 12.5 µg/mL) | 1.7 µM | 2 µM | 5 µM | 4 µM | Non-toxic | Non-toxic | Non-toxic | IC50 [7]: 5.4 µM; MIC [7]: 63.3 µM (≈ 18.8 µg/mL); MIC [10]: 42.2 µM (≈ 12.5 µg/mL); MFC [11]: 21.1 µM (≈ 6.25 µg/mL); MIC [11]: 5.3 µM (≈ 1.57 µg/mL); MIC [12]: 42.2 µM (≈ 12.5 µg/mL); MIC [13]: 31.7 µM (≈ 9.4 µg/mL); Activity [17]: Non-toxic; Activity [18]: Non-toxic; Activity [19]: Non-toxic; IC50 [20]: 8.1 µM; MIC [20]: 63.3 µM (≈ 18.8 µg/mL); IC50 [21]: 4.5 µM; MIC [21]: 63.3 µM (≈ 18.8 µg/mL); IC50 [22]: 100 µM; IC50 [23]: > 169 µM; IC50 [24]: 13.3 µM; MIC [24]: 84.5 µM (≈ 25 µg/mL); IC50 [25]: 10 µM; MIC [25]: 84.5 µM (≈ 25 µg/mL) |
| CCCCCCCCCCC#CCCCCC(=O)O | 6.5 µM | 17.6 µM (≈ 4.69 µg/mL) | 4.1 µM | 29.3 µM (≈ 7.81 µg/mL) | 3.7 µM | 7.3 µM (≈ 1.94 µg/mL) | 3 µM | 5.9 µM (≈ 1.57 µg/mL) | > 188 µM | 49.1 µM | 1.9 µM | 18.8 µM | 70.4 µM (≈ 18.8 µg/mL) | 82.2 µM | 66.7 µM | 95.4 µM | 188 µM | Non-toxic | Non-toxic | Non-toxic | MFC [1]: 23.5 µM (≈ 6.26 µg/mL); MFC [3]: 11.7 µM (≈ 3.12 µg/mL); MFC [4]: 5.9 µM (≈ 1.57 µg/mL); IC50 [26]: 1.2 µM; MIC [26]: 188 µM (≈ 50 µg/mL); MIC [8]: 4.4 µM (≈ 1.17 µg/mL); IC50 [27]: > 188 µM; Activity [17]: Non-toxic; Activity [18]: Non-toxic; Activity [19]: Non-toxic; IC50 [20]: > 188 µM; IC50 [21]: 150 µM; IC50 [22]: > 188 µM; IC50 [25]: 36.6 µM; MIC [25]: 141 µM (≈ 37.5 µg/mL) |
